Bioassay records from PubChem BioAssay.
Most compounds without a hit are left out; they make up all but 6.9% or so of the library.
Ecoli tolC = growth inhibitors of E. coli tolC mutant, primary screen, strain BW25113 ΔtolC::kan, 384-well. OD615. growth inhibition, % at 10 µM (by protocol). 65,000 compounds, 2.2% hits;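 active means growth inhibition at or above a cutoff equal to the mean over every tested compound plus 3 SD, cut at about 60% in these data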;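 further: growth measured after 20 h incubation at 37 °C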
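Material: E. coli BW25113 ΔtolC::kan, tolC deletion mutant strain. Measure: percent growth inhibition. Schedule: 37 °C, 20 h exposure. Doses: single-point testing at 10 µM. Signal: A615 absorbance measurement. Buffer or medium: kanamycin-containing LB broth (50 µg/mL).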
Calb biofilm kill = clotrimazole potentiators killing Candida biofilms, primary screen, with clotrimazole, Alamar Blue. C. albicans biofilm + clotrimazole. inhibition, % at 6 µM. 85,000 compounds, 0.14% hits;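 active means inhibition above 20%; inactive means inhibition below 20%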;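 further: preformed 24 hr biofilms exposed to compound for 48 hr; 0% = biofilm without compound and 100% = blank killed by clotrimazole plus chlorhexidine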
PTK2B oligo ant = antagonists of Pyk2 self-association, primary screen, Q293 cells, FERM NanoBiT luminescence, HTS. Protein-tyrosine kinase 2-beta (Homo sapiens), Q14289. hits give low values. z-score (the deposit names both 25 µM and 10 µM). 99,000 compounds, 0.83% hits;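 active means Z-score of -3 or lower, scaled per plate to the spread of control and sample wells; inactive means z-score above -3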;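 further: negative z-score means lost luminescence so less FERM oligomerization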
PostGolgi ctrl = growth inhibition of yeast control strain, primary screen, counter-screen for post-Golgi transport modulator project | efflux-deficient yeast background strain, growth absorbance A615, 16 h | inhibition, % at 10 µM | 98,000 compounds, 5% hits | AID 738, 2007
FAK blocker = FAK kinase inhibitors, primary screen, biochemical; Focal adhesion kinase 1 (Homo sapiens), Q05397; biochemical FAK kinase activity assay; inhibition, %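 (tested at 7 µM)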; 97,000 compounds, 0.84% hits; AID 727, 2007; in the data active means inhibition above about 19%;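 further: 0% = DMSO and 100% = reference compound high control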
Target sequence (Q05397 whole entry, looked up): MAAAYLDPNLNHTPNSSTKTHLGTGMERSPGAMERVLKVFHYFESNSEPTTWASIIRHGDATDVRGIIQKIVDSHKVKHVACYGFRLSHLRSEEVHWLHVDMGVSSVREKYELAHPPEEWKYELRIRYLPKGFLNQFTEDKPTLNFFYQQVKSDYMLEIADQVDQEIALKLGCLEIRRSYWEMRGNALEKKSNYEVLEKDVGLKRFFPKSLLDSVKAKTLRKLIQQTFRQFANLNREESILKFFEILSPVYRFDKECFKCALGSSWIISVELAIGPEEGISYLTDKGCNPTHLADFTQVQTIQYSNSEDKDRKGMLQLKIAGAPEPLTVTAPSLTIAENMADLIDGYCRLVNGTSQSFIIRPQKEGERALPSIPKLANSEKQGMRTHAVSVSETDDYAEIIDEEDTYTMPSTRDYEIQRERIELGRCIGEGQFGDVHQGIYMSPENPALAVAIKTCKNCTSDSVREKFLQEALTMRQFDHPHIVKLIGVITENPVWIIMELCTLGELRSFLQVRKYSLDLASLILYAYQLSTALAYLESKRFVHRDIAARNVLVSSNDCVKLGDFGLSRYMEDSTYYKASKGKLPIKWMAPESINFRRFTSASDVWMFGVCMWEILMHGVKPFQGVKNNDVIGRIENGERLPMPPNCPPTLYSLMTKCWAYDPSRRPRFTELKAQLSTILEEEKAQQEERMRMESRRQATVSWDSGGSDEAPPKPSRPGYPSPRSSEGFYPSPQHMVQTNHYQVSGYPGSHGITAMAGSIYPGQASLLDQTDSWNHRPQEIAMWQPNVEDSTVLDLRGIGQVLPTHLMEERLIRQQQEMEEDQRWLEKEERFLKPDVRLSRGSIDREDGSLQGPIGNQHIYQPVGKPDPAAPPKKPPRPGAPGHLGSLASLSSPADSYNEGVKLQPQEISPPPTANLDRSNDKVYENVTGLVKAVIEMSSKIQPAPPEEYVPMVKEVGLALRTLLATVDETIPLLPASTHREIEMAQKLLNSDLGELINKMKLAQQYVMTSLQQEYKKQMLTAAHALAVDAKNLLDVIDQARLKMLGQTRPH
PostGolgi yeast = phenotypic screen on post-Golgi transport, primary screen. post-Golgi transport phenotypic cell assay. inhibition, % at 10 µM. 98,000 compounds, 0.9% hits. AID 739, 2007;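 further: yeast cells grown in 1536-well plates; yeast grown about 18 h at 30C before absorbance read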
* hit, by the source's call; nt = no result given. Unless noted, no stated cut-off is given here; in the data, active means inhibition above about 30%; inactive means the rest.

SMILES | Ecoli tolC | Calb biofilm kill | PTK2B oligo ant | PostGolgi ctrl | FAK blocker | PostGolgi yeast
O=C(c1ccc(Cl)c(Cl)c1)c1cc(-c2ccccn2)c(N2CCOCC2)s1 | nt | nt | -1 | 56* | -1 | -3
CCCSc1nc2c(cnn2-c2ccccc2)c(=O)[nH]1 | 11 | 14 | nt | 33* | nt | 8
O=C(/C=C/c1cc([N+](=O)[O-])ccc1OC(F)F)NCc1ccc(Cl)cc1 | nt | nt | 0.85 | -1 | -1 | -5
COC(=O)c1[nH]c2cc(C)ccc2c1NC(=O)CN1CCN(C(=O)c2ccco2)CC1 | 8 | 1 | 1 | 24 | -1 | 12
CCCCNc1c2c3c(cccc3n(C)c1=O)C(=O)c1ccccc1-2 | nt | 6 | -2.7 | 58* | 6 | 2
Cc1ccc2oc(C(=O)NCc3ccc4c(c3)OCO4)c(C)c2c1 | 86* | 10 | -0.79 | 28 | 4 | -1
Cc1cc(/C=C(/C#N)c2nc3ccccc3[nH]2)c(C)n1-c1cccc([N+](=O)[O-])c1 | nt | 5 | -0.86 | 10 | 12 | 34*
Cc1ccccc1C(=O)Nc1nnc(-c2ccc(F)cc2)o1 | 59 | 2 | nt | 2 | 1 | -1
CCOC(=O)c1csc(NC(=O)CSc2nnc(C3CC3)n2C)n1 | 0 | 10 | 0.07 | 13 | -4 | 14
CC(C)C(NC(=O)c1ccccc1)C(=O)NCc1ccccn1 (centres undefined) | -3 | 4 | 0.21 | 11 | -2 | -2
Cc1ccccc1CNC(=O)Nc1cccs1 | 4 | 7 | 0.73 | 4 | 4 | 22
CC(C)NS(=O)(=O)c1ccc(NC(=S)NC(=O)c2cccc([N+](=O)[O-])c2)cc1 | nt | nt | 0.39 | nt | nt | nt
Cc1cc(SCNC(=O)c2ccccc2)ncn1 | -7 | 4 | -0.21 | 6 | nt | -4
COc1ccc(OC)c(NC(=O)CN2CCC(C(=O)c3ccc(C)cc3)CC2)c1 | 56 | 10 | -0.21 | 35* | -1 | -2
COC(=O)c1ccc(C)c(NC(=O)CN(c2cc(OC)ccc2OC)S(C)(=O)=O)c1 | 9 | -2 | 1.2 | 7 | -2 | 16
CCc1nnc(NC(=O)c2cc(S(=O)(=O)N(CC)CC)ccc2Cl)s1 | nt | 0 | 0.57 | 1 | -2 | 1
CC(C)(C)c1ccc(CSc2nnc(-c3ccccn3)n2Cc2ccco2)cc1 | nt | nt | -2.4 | 28 | 1 | 2
O=C(CCC1N=C2c3ccccc3N=C(SCc3ccccc3Cl)N2C1=O)NCc1ccco1 (centres undefined) | 13 | 2 | 0.68 | 37* | 0 | -1
COc1cc(S(=O)(=O)NCCN2CCOCC2)c(OC)cc1Cl | -2 | -3 | -0.05 | 32* | -1 | -3
O=C(C1CC1)N1CCc2cc(S(=O)(=O)NCCC3=CCCCC3)ccc21 | 74* | 7 | 1.1 | 36* | 1 | -3
O=C(CN1CCCN(S(=O)(=O)c2ccc(Br)s2)CC1)Nc1ccc(Cl)cc1 | nt | 3 | -0.19 | 65* | 1 | 14
OCCN1CCN(c2nc(-c3ccccc3)c3cc(Cl)ccc3n2)CC1 | 100* | 8 | -0.56 | 9 | -1 | 11
CCc1nc2ccccc2c(=O)n1NC(=O)c1c(O)c2cccc3c2n(c1=O)CCC3 | 64* | 7 | 1.2 | 16 | -3 | 3
O=C(NCc1ccccc1)c1sc(=S)n2c1[nH]c(=O)c1ccccc12 | nt | 8 | -0.74 | 47* | -10 | 4
CCCCNC(=O)Nc1ccc(Br)cn1 | 8 | 1 | -0.3 | 11 | nt | 0
SMILES | Ecoli tolC | Calb biofilm kill | PTK2B oligo ant | PostGolgi ctrl | FAK blocker | PostGolgi yeast
OC(CNCc1ccco1)Cn1c2ccc(Br)cc2c2cc(Br)ccc21 (centres undefined) | nt | nt | 1.1 | 99* | 1 | 106*
O=C(Nc1cccc(-c2cn3cccnc3n2)c1)c1ccc(Br)o1 | -14 | nt | -1.1 | 33* | 3 | -16
COc1ccc(-c2cc(C(F)(F)F)nc(-n3cc(Br)cn3)n2)cc1 | nt | -2 | -0.06 | 10 | 1 | -6
COc1ccccc1-c1cc(C(=O)N/N=C/c2cccs2)c2ccccc2n1 | nt | nt | -2.2 | 33* | -3 | 4
Cc1nn(Cc2c(F)c(F)c(F)c(F)c2F)c(C)c1NC(=O)c1ccc(COc2ccccc2Cl)o1 | nt | nt | -0.46 | 80* | 4 | -4
O=[N+]([O-])c1cccnc1N1CCC(c2cc(-c3ccc(Cl)cc3Cl)n[nH]2)CC1 | nt | 6 | -2.7 | 59* | 2 | 2
CC(C)OC(=O)CSc1nc(-c2ccc(F)cc2)cc(C(F)(F)F)n1 | nt | -2 | -0.87 | nt | 0 | nt
CSc1nc(N2CCN(CCO)CC2)c2sc3nc(-c4ccco4)c4c(c3c2n1)CCC4 | -20 | 0 | nt | nt | nt | nt
O=C(CCC(=O)c1cccs1)NCc1ccc(Cl)cc1 | nt | 3 | 0.42 | -2 | 0 | 0
COc1ccc(C(=O)CSc2nc(N)nc(SC)c2C#N)cc1 | nt | 1 | -0.1 | 33* | -1 | 0
CCOC(=O)c1c(C)[nH]c(C=Nc2ccccc2)c1O | -37 | 8 | nt | 7 | -8 | 16
Cc1cc(C)nc(SCNC(=O)c2ccc(F)cc2)n1 | -3 | 9 | 0.18 | 13 | -3 | 32*
COc1ccccc1-c1cc(N)n(S(=O)(=O)c2ccc(F)c(C)c2)n1 | 22 | 5 | nt | 2 | nt | 0
Cn1c(C(=O)N2CCc3ccccc3C2)cc2oc3ccccc3c21 | 69* | nt | -0.36 | 56* | nt | -2
N#CCSc1ccsc1C(=O)Nc1ccc(F)cc1 | nt | nt | 0.03 | 5 | -1 | -2
COCCCNC(=O)c1ccc(CS(=O)(=O)Cc2cccc(C)c2)o1 | -24 | 8 | nt | -3 | 2 | 15
O=C(NCCc1csc(-c2ccc(C(F)(F)F)cc2)n1)c1cccs1 | nt | 13 | nt | 82* | -1 | 4
CCc1ccc(NC(=O)c2onc(C)c2Cl)cc1 | nt | 6 | nt | 3 | 0 | -4
CCCCSc1nnc(-c2cc(Br)ccc2N)c(=O)[nH]1 | 39 | -2 | -0.53 | 36* | -5 | 8
COc1ccc(S(=O)(=O)Nc2ccc(NC(C)=O)cc2)cc1 | nt | 3 | 0.65 | 24 | 0 | 2
CCn1cc(SCC(=O)NCc2ccc3c(c2)OCO3)c2ccccc21 | 17 | 10 | nt | 36* | nt | -5
CC(C)c1nc2ccc(NC(=O)C34CC5CC(CC(C5)C3)C4)cc2[nH]1 | nt | 4 | 0.08 | 6 | 0 | -4
COc1ccccc1-n1cnc2cc(C(=O)NC3CCCC3)ccc21 | nt | 8 | -0.5 | nt | 1 | nt
CCc1cc2cccc(C)c2nc1SCC(=O)N1CCN(C(=O)c2ccco2)CC1 | 29 | 6 | -1 | 36* | nt | -4
CSc1nnc(CSCc2ccc(Cl)cc2Cl)n1-c1ccccc1 | nt | nt | -1.2 | 51* | -1 | -2
Cc1ccc2c(c1)c1c(n2CC(O)Cn2c(C)nc3ccccc32)C(=O)CCC1 (centres undefined) | 38 | 5 | nt | 12 | nt | 5
